Results from paper PMC3306481 (Clinical Cancer Research, 2012).
Read-outs that look alike come from different tables or passages of the source.

Experiments:
[1] = for Maximum tolerated dose (MTD): 21-day cycles (DL 7)
[2] = high-dose veliparib, preclinical model; cited from earlier work
[3] = test system: refractory solid tumors and lymphoid malignancies; experiment: Phase I trial: tumor response by RECIST 1.0; assay type: in vivo, human
[4] = studies conducted with veliparib; cited from earlier work
[5] = test system: γH2AX; experiment: γH2AX levels in circulating tumor cells; assay type: in vivo, human; conditions: day 2 of cycle 1; of nine patients with detectable CTCs; with cyclophosphamide
Method in brief: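 During cycle 1, patients took the oral test compound once daily (20–60 mg) with daily oral alkylator (50 or 100 mg). Circulating tumour cells were scored for γH2AX positivity by a validated immunofluorescence assay run to standard operating procedures and compared with each patient's baseline.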

[6] = test system: poly(ADP-ribose) (PAR), a product of PARP; experiment: PAR levels in tumor biopsies; assay type: in vivo, human; conditions: all five patients with paired pre- and post-dose biopsies, after 7 or 21 days of treatment; with cyclophosphamide
[7] = Veliparib plasma pharmacokinetics; assay type: in vivo, human
Method in brief: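 The oral test compound was dosed once daily at 20–60 mg with oral alkylator 50 or 100 mg daily. Plasma was sampled pre-dose and 0.5, 1, 1.5, 2, 3, 4, 6, 8 and 24 h post-dose on cycle 1 day 1 and on the last dosing day (7, 14 or 21). Blood was spun at 1,000 × g and plasma held at -70°C. Levels were read by LC-MS validated to FDA guidelines. Days were compared by two-tailed paired exact Wilcoxon test, with P < 0.05 taken as significant.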

[8] = test system: PARP; conditions: 24 hours after a single 50 mg dose; phase 0 trial; cited from earlier work

## O=P1(N(CCCl)CCCl)NCCCO1 (centres unmarked) [cyclophosphamide]
[1]; cyclophosphamide daily with veliparib 60 mg daily
  Maximum tolerated dose (MTD): 50 mg

## C[C@]1(c2nc3c(C(N)=O)cccc3[nH]2)CCCN1 [veliparib, Veliparib]
[2]
  Seizures: caused seizures
[1]; in vivo
  Tolerability of the study regimen: well tolerated
[1]; veliparib daily with cyclophosphamide 50 mg daily
  Maximum tolerated dose (MTD): 60 mg
[3]; partial response, patient 15, breast cancer, dose level 5, with cyclophosphamide
  Total No. of cycles: 4 cycles
[3]; thirteen patients with known BRCA mutations, with cyclophosphamide
  Patients with prolonged stable disease among patients with known BRCA mutations: three
[3]; veliparib with metronomic cyclophosphamide, 35 patients enrolled, RECIST 1.0
  Patients with partial response: Seven
[4]
  Cardiac toxicity related to study drug: no indication of cardiac toxicity
[5]
  Patients with an increased percentage of γH2AX-positive CTCs: Seven
[6]
  Decrease in PAR levels in tumor biopsies: greater than 80%
[7]; co-administered metronomic cyclophosphamide
  Changes in PK parameters between baseline and day 7, 14, or 21: No statistically significant changes
[7]; human, plasma, oral
  half-life: 5 ± 1.5 h
[7]; three patients on DL 5 (100 mg cyclophosphamide)
  PK behavior of veliparib at DL 5 compared with other DLs: not different
[8]
  Inhibition of PARP activity in tumor biopsies: greater than 48%
